The entries come from a sample that favours hits as a whole.
CHOP UPR activ: apoptotic UPR (CHOP) activation; CHO-CHOP luciferase reporter, luminescence; percent of tunicamycin response over DMSO baseline; activation, % at 10 µM; 0.34% of 330,000 active;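 active means at 10 µM dose, activation of 40% or more, normalized to positive control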
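measured by = luciferase luminescence | assay system = CHO-CHOP cells, stable luciferase reporter of PERK-eIF2a-CHOP signalling | amount = 500 reporter cells seeded per well | timing = 6 h compound exposure at 37 °C after overnight seeding | controls = positive tunicamycin 10 µg/mL, negative DMSO alone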
UPR XBP1 act: activators of adaptive arm of unfolded protein response (XBP1). CHO-XBP1 luciferase reporter, IRE1-XBP1 UPR activation, luminescence; percent of tunicamycin response, DMSO as zero. AID 463104. activation, % at 20 µM. 0.33% of 330,000 active;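 active means versus positive control, 20 µM dose yields 30% or more activation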
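assay system = CHO-XBP1 luciferase reporter cells | amount = 1000 cells/well | buffer or medium = F12 plus 10% FBS | compound dosing = single point, 20 µM final compound, 1% DMSO | incubation = 16-18 h cell attachment at 37 °C, then 6 h compound exposure | detection = Steady-Glo luminescence read | controls = tunicamycin 10 µg/mL and vehicle-only wells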
iPSC survival up: hiPSC single-cell survival enhancement. 0.044% of 360,000 active. ATPlite luminescence; 100% = ROCK inhibitor wells, 0% = DMSO. survival enhancement, % at 20 µM. AID 602274; in the data active means survival enhancement above about 18%;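 further: cells exposed to compounds for 16 hours before the ATP read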
CHOP inh: blocks CHOP induction under ER stress; CHO-K1 CHOP-promoter luciferase, tunicamycin-induced, 15-18 h; inhibition, % at 10 µM; 3.8% of 220,000 active; AID 2732;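 active means compounds that reduced the stress-induced luciferase reporter signal by more than about 70% of percent inhibition, limit read from the data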
H9c2 protect: modulators protecting cardiomyocytes from myocardial damage | protection from H2O2 cell death, % at 20 µM | H9c2 cardiomyocytes, H2O2 injury protection, ATPLite, 2 h | 0.63% of 360,000 active;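 active means compounds giving at least 50% protection of heart cells from peroxide-induced death in the single-dose screen, raw or plate-pattern-corrected value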
Hits are given with their value; – = inactive; · = no result given.

SMILES	CHOP UPR activ	UPR XBP1 act	iPSC survival up	CHOP inh	H9c2 protect
COc1ccc(-n2c(=S)[nH]c3cc(C(=O)NCc4ccco4)ccc3c2=O)cc1OC	–	–	–	–	–
CCOC(=O)C1CCCN(c2nc(C)nc3c2oc2ccccc23)C1 (stereo not given)	–	–	–	–	–
CC1CCN(C(=O)Cn2c(=O)n(CCc3ccccc3)c(=O)c3ccccc32)CC1	–	–	–	88	–
CC1(C)N=C(N)N=C(N)N1c1ccc(OCC(=O)N2CCOCC2)c(Cl)c1	·	·	–	·	–
CC1(C(=O)NCC2CCOCC2)Cc2c(-c3cccc(C(F)(F)F)c3)ccnc2O1 (stereo not given)	·	·	–	·	–
CC(C)(C)NC(=O)C(c1ccsc1)N(CCc1ccccc1)C(=O)Cn1nnc2ccccc21 (stereo not given)	–	–	–	95.0	–
COc1ccc(NC(=O)c2[nH]c(C)c(C(C)=O)c2C)cc1	–	–	–	–	–
CCCCn1c(N)c(N(CC(C)C)C(=O)CC(NC(=O)c2ccccc2Cl)c2ccccc2)c(=O)[nH]c1=O (stereo not given)	·	·	–	·	–
O=C1/C(=C/N(C(=O)c2ccco2)c2ccc(Cl)cc2)Sc2ccccc21	·	·	–	88	–
Cc1noc(C)c1Cn1nc(C(=O)O)c2ccccc2c1=O	–	–	–	–	64
Cc1cc(Br)cn2c(Cc3cccc(F)c3)c(-c3ccc(Cl)cc3)nc12	·	·	–	·	–
Cc1ccc2c(c1)Oc1ccc([N+](=O)[O-])cc1C(=O)N2	–	–	–	–	–
Clc1ccc(N=c2ssnc2Cl)nc1	–	–	–	103	–
CC1(C(=O)Nc2ccc3c(c2)OCO3)Cc2c(-c3cccc(C(N)=O)c3)ccnc2O1 (stereo not given)	·	·	–	·	–
O=C(NCC(=O)N1CCN(Cc2ccccc2)CC1)c1ccc(Br)o1	–	–	–	·	–
CCOC(=O)C(C)On1c(-c2ccc(Cl)cc2)nc2ccc([N+](=O)[O-])cc21 (stereo not given)	–	–	–	71.8	–
CC1CCN(C(=O)c2[nH]cnc2C(=O)Nc2ccc(Cl)cc2)CC1	–	–	–	·	–
CC(C)C(OC(=O)c1cccs1)C(=O)NCc1ccco1 (stereo not given)	–	–	–	–	–
Cc1ccc(NC(=O)Cn2c(-c3ccc(F)cc3)cnc2SCC(=O)Nc2c(C)cccc2C)cc1	–	–	–	81.0	–
COc1cc(OC)c(OC)cc1/C=C(\C#N)C(=O)NCc1cccs1	–	–	–	·	–
CCOC(=O)c1c(-c2ccccc2)csc1NC(=O)C1CCCO1 (stereo not given)	–	–	–	82.7	–
CCC(Oc1cc(Cl)ccc1Cl)C(=O)NN1C(=O)C2C3CCC(C3=C(C)C)C2C1=O (stereo not given)	–	–	–	86.7	–
CCOc1ccc(NC(=O)CC2C(=O)N(CC)C(=S)N2CCN2CCOCC2)cc1 (stereo not given)	–	–	–	–	–
CCOC(=O)c1ccc(NC(=O)CCc2nc(-c3ccccc3Cl)no2)cc1	–	–	–	81.2	–
Cc1ccc(NC(=O)C(C)c2ccc(-c3ccccc3)c(F)c2)cc1 (stereo not given)	–	–	–	73	–
SMILES	CHOP UPR activ	UPR XBP1 act	iPSC survival up	CHOP inh	H9c2 protect
COc1ccc(Cl)cc1NC(=O)CN(C)C(=O)Cn1c(=O)oc2ccccc21	–	–	–	·	–
Nc1nc(SCc2cccnc2)c2ncn(C3OC(CO)C(O)C3O)c2n1 (stereo not given)	·	·	–	·	–
CCn1c(SCC(=O)c2ccc3c(c2)Cc2ccccc2-3)nnc1-c1ccc(N)cc1	–	–	–	84.7	–
O=C(N/N=C/c1ccc(O)cc1O)/C(=C/c1ccccc1)CCO	–	–	–	–	57.0
CCOC(=O)C1=C(C)NC(=O)NC1c1ccc([N+](=O)[O-])o1 (stereo not given)	–	–	–	–	–
CC(=O)c1c(C)oc2c1C(=O)c1ccccc1C2=O	·	·	–	73.0	–
Cc1onc(-c2ccccc2Cl)c1C(=O)Nc1nnc(-c2ccc(Cl)cc2Cl)s1	–	–	–	78.4	–
CC(/C=N/n1c(-c2ccc(Cl)cc2)n[nH]c1=S)=C\c1ccco1	–	–	–	95.5	–
C#CCNC(=O)C[C@@H]1C[C@@]2(C(=O)OCC)CCC=C2N(Cc2ccc(Cl)cc2Cl)C1=O	·	·	–	·	·
CCOc1ccc(CCNC(=O)COC(=O)c2[nH]c(C)c(C(C)=O)c2C)cc1OCC	·	·	–	·	–
CC(C)(O)c1cc2ccc(C#Cc3ccsc3)cc2c(=O)o1	–	–	–	·	–
Cc1ccc(N(CC(=O)Nc2cc(Cl)ccc2Oc2ccccc2)S(C)(=O)=O)cc1C	–	–	–	89.0	–
CCN(CC)S(=O)(=O)c1ccc(C(=O)NCCN2C(=O)S/C(=C\c3cccnc3)C2=O)cc1	–	–	–	–	–
CCOC(=O)c1ccccc1NC(=O)c1ccc(NS(C)(=O)=O)cc1	–	–	–	80.5	–
CCC(=O)OCCNc1cc(Sc2nccn2C)c2nonc2c1[N+](=O)[O-]	·	·	–	109	–
O=C(Nc1ccc(CN2CCOCC2)cc1)c1ccc(-c2ccc(Br)cc2)o1	–	–	–	80	–
Cc1nc2ccccc2c(=O)n1/N=C/c1cc(Br)ccc1O	–	–	–	·	54
CCN1CCN(S(=O)(=O)c2ccc(Cl)c(C(=O)Oc3ccc(CC(=O)OC)cc3)c2)CC1	·	·	–	·	–
CC(Sc1nnc(C(C)Oc2ccccc2F)o1)C(=O)NCc1ccc2c(c1)OCO2 (stereo not given)	–	–	–	·	–
Cc1ccc(N(CC(O)CON=C2c3ccccc3-c3ccccc32)S(C)(=O)=O)cc1 (stereo not given)	–	–	–	91.1	–
CC(C)(C)C1=CC=C(C(C)(C)C)C(=O)C1=O	49	–	·	–	·
CC(C)(C)C1CCC(=NNc2ccc(S(N)(=O)=O)cc2[N+](=O)[O-])CC1 (stereo not given)	–	–	–	83	–
CCCCCCOC(=O)C(C#N)c1nc2ccccc2nc1N1CCOCC1 (stereo not given)	–	–	–	94	–
Cc1nc2ccc(S(=O)(=O)CCC(=O)NCc3ccc(Cl)cc3)cc2s1	·	·	–	·	–
CC/C(=C\C1CCCCC1)C(NP(=O)(c1ccccc1)c1ccccc1)c1ccccc1 (stereo not given)	–	–	–	86	–
SMILES	CHOP UPR activ	UPR XBP1 act	iPSC survival up	CHOP inh	H9c2 protect
CCn1c(=O)c([N+](=O)[O-])c(NCCN(C)C)c2ccccc21	–	–	–	–	–
Clc1ccccc1C1CC(c2ccccc2)Nc2ncnn21 (stereo not given)	–	–	–	92.2	–
COc1ccccc1NC(=O)COc1ccc(C(=O)OCC(=O)NC(C)(C)C)cc1OC	–	–	–	–	59
COc1cc2c(cc1OC)C(COc1ccc3c(C)cc(=O)oc3c1)N(C(=O)c1ccco1)CC2 (stereo not given)	–	–	–	–	57.6
C#CCNC(=O)c1ccc2sc([C@@H]3O[C@H](CO)[C@H](O)[C@H](O)[C@H]3O)nc2c1	·	·	–	·	–
O=C(NCc1ccc(Cl)cc1)c1ccc(COCC(F)(F)F)o1	–	–	–	–	–
O=c1[nH]c(N2CCN(c3ccccc3)CC2)nc2c1CCCC2	–	–	–	–	55.2
Cc1[nH]n(-c2ccc(Cl)cc2)c(=O)c1N=Nc1cccnc1	–	–	–	89.6	–
CCOc1ccc(NC(=O)CN(C)C(=O)Cc2n[nH]c(=O)c3ccccc23)cc1OCC	–	–	–	·	59.2

Compound activity deposited in PubChem by several laboratories.
